# Columns and labels:
# [1] = target: T1, Adenosine receptor A3 (Homo sapiens, UniProt P0DMS8); test: Inhibition of (10 uM) forskolin-mediated cAMP production in CHO cells expressing human Adenosine A3 receptor; assay type: functional, cell-based
# T1 sequence (P0DMS8 whole entry): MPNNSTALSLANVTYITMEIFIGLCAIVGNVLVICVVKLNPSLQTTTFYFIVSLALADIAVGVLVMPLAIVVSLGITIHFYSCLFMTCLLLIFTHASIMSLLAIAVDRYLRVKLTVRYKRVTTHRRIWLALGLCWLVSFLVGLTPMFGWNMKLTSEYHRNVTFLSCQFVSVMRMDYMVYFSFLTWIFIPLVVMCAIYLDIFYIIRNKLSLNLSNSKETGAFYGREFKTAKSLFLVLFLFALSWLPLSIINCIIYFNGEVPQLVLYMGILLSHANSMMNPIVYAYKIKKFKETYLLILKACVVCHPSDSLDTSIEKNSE
# [2] = target: T2, Adenosine receptor A2a (Homo sapiens, UniProt P29274); test: Displacement of [3H]CGS-21680 binding to Adenosine A2 receptor expressed in CHO cells; assay type: cell-based
# T2 sequence (P29274 whole entry): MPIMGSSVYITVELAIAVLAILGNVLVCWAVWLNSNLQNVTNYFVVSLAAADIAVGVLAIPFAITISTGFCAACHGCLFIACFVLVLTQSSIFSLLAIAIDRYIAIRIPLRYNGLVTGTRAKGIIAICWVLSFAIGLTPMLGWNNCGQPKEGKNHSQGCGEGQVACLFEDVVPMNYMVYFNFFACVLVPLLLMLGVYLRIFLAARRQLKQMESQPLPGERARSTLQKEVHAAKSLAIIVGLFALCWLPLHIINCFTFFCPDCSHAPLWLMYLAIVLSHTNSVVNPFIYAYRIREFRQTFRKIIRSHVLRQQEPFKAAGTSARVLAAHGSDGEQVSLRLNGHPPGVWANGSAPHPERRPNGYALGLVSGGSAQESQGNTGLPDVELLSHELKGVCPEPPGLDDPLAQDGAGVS
# [3] = target: T3, Adenosine receptor A1 (Homo sapiens, UniProt P30542); test: Displacement of [3H]CHA binding to Adenosine A1 receptor expressed in CHO cells; assay type: cell-based
# T3 sequence (P30542 whole entry): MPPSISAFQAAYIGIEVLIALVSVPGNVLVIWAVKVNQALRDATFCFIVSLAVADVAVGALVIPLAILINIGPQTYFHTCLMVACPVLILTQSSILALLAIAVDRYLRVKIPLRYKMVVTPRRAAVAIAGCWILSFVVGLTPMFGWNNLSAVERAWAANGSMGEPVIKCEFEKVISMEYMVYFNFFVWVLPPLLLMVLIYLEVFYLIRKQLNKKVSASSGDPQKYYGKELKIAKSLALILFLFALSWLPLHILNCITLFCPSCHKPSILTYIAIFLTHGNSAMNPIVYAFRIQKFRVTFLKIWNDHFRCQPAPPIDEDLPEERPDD
# How it was run: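 Human A1-transfected CHO membranes (adenosine deaminase-treated), 50 µg protein, incubated 120 min at 25 °C in 50 mM Tris HCl pH 7.4 with 1 nM [3H]-CHA and 6-8 agonist concentrations; nonspecific binding with 10 µM CHA. Filtration through GF/B filters, scintillation counting; Ki from IC50 via Cheng-Prusoff; geometric mean with confidence limits.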
# [4] = target: Adenosine receptors; A1 & A3 (Homo sapiens) (UniProt P30542+P0DMS8); test: Ratio of binding affinity for Adenosine A1 and Adenosine A3 receptors; assay type: protein assay
# [5] = target: Adenosine receptors; A2a & A3 (Homo sapiens) (UniProt P0DMS8+P29274); test: Ratio of binding affinity for Adenosine A2A and Adenosine A3 receptors; assay type: protein assay
# Adenosine receptors; A2a & A3 (Homo sapiens), sequence (P29274 whole entry, looked up, one chain of several): as the sequence (P29274 whole entry) above
# How it was run: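 Ki ratio of two competition binding assays on adenosine deaminase-treated membranes of CHO cells expressing human receptors (50 µg protein). […] A3: 1 nM [125I]-AB-MECA, 120 min, 4 °C, duplicates. Filtration read-out; Ki by Cheng-Prusoff.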
# [6] = target: T1, Adenosine receptor A3; test: Displacement of [125I]AB-MECA binding to Adenosine A3 receptor expressed in CHO cells; assay type: cell-based
# [7] = target: T2, Adenosine receptor A2a; test: Inhibition of [3H]CGS-21680 binding to Adenosine A2A receptor expressed in CHO cells; assay type: cell-based; design: concentration or dose not given beside the values; settings: concentration not given here
smiles,measurement,setting,value
"CCNC(=O)[C@H]1O[C@@H](n2cnc3c(NC(=O)Nc4ccc(S(N)(=O)=O)cc4)ncnc32)C(O)C1O (single isomer, unassigned)",IC50,[1],81 nM
same,Ki,[2],95.2 nM
same,Ki,[3],30.1 nM
same,Ratio,[4],2.03
same,Ratio,[5],6.43
same,Ki,[6],14.8 nM
"CCNC(=O)[C@H]1OC(n2cnc3c(NC(=O)Nc4ccc(S(=O)(=O)NC5CCCC5)cc4)ncnc32)C(O)C1O (single isomer, unassigned)",Ki,[2],> 1000 nM
same,Ki,[3],415 nM
same,inhibition,[7],19%
same,Ratio,[4],17.3
same,Ki,[6],24 nM
"CCCCCNS(=O)(=O)c1ccc(NC(=O)Nc2ncnc3c2ncn3C2O[C@H](C(=O)NCC)C(O)C2O)cc1 (single isomer, unassigned)",Ki,[2],> 1000 nM
same,Ki,[3],445 nM
same,inhibition,[7],32%
same,Ratio,[4],5.56
same,Ki,[6],80 nM
"CCNC(=O)[C@H]1OC(n2cnc3c(NC(=O)Nc4ccc(S(=O)(=O)NC5CCCCC5)cc4)ncnc32)C(O)C1O (single isomer, unassigned)",Ki,[2],> 1000 nM
same,Ki,[3],350 nM
same,inhibition,[7],25%
"CCNC(=O)[C@H]1OC(n2cnc3c(NC(=O)Nc4ccc(S(=O)(=O)NC(C)(C)C)cc4)ncnc32)C(O)C1O (single isomer, unassigned)",Ki,[2],> 1000 nM
same,Ki,[3],250 nM
same,inhibition,[7],32%
same,Ratio,[4],12.5
same,Ki,[6],20 nM
"CCNC(=O)[C@H]1OC(n2cnc3c(NC(=O)Nc4ccc(S(=O)(=O)N5CCCCC5)cc4)ncnc32)C(O)C1O (single isomer, unassigned)",Ki,[2],> 1000 nM
same,inhibition,[7],15%
"CCNC(=O)[C@H]1OC(n2cnc3c(NC(=O)Nc4ccc(S(=O)(=O)NC56CC7CC(CC(C7)C5)C6)cc4)ncnc32)C(O)C1O (single isomer, unassigned)",Ki,[2],> 1000 nM
same,Ki,[3],240 nM
same,inhibition,[7],31%
same,Ratio,[4],7.5
same,Ki,[6],35 nM
"CCNC(=O)[C@H]1OC(n2cnc3c(NC(=O)Nc4ccc(S(=O)(=O)N(CCCl)CCCl)cc4)ncnc32)C(O)C1O (single isomer, unassigned)",Ki,[2],> 1000 nM
same,Ki,[3],730 nM
same,inhibition,[7],27%
same,Ratio,[4],31.7
same,Ki,[6],23 nM
"CCNC(=O)[C@H]1OC(n2cnc3c(NC(=O)Nc4ccc(S(=O)(=O)NCC)cc4)ncnc32)C(O)C1O (single isomer, unassigned)",Ki,[2],> 1000 nM
same,Ki,[3],250 nM
same,inhibition,[7],34%
same,Ratio,[4],10.9
same,Ki,[6],23 nM
"CCNC(=O)[C@H]1OC(n2cnc3c(NC(=O)Nc4ccc(S(=O)(=O)N(C)C)cc4)ncnc32)C(O)C1O (single isomer, unassigned)",Ki,[2],> 1000 nM
same,Ki,[3],280 nM
same,inhibition,[7],21%
"CCNC(=O)[C@H]1OC(n2cnc3c(NC(=O)Nc4ccc(S(=O)(=O)N5CC=CC5)cc4)ncnc32)C(O)C1O (single isomer, unassigned)",Ki,[2],> 1000 nM
same,Ki,[3],250 nM
same,inhibition,[7],17%
same,Ratio,[4],13.2
same,Ki,[6],19 nM
"CCNC(=O)[C@H]1OC(n2cnc3c(NC(=O)Nc4ccc(S(=O)(=O)N5CCCC5)cc4)ncnc32)C(O)C1O (single isomer, unassigned)",Ki,[2],> 1000 nM
same,inhibition,[7],23%
same,Ki,[6],22 nM
"CCCN(CCC)S(=O)(=O)c1ccc(NC(=O)Nc2ncnc3c2ncn3C2O[C@H](C(=O)NCC)C(O)C2O)cc1 (single isomer, unassigned)",Ki,[2],> 1000 nM
same,Ki,[3],350 nM
same,inhibition,[7],15%
same,Ratio,[4],25
same,Ki,[6],14 nM
"CCNC(=O)[C@H]1OC(n2cnc3c(NC(=O)Nc4ccc(S(=O)(=O)N5CCOCC5)cc4)ncnc32)C(O)C1O (single isomer, unassigned)",Ki,[2],> 1000 nM
same,Ki,[3],725 nM
same,inhibition,[7],20%
same,Ratio,[4],36.2
same,Ki,[6],20 nM
"CCNC(=O)[C@H]1OC(n2cnc3c(NC(=O)Nc4ccc(S(=O)(=O)Nc5ccc(OC)cc5)cc4)ncnc32)C(O)C1O (single isomer, unassigned)",Ki,[2],> 1000 nM
same,Ki,[3],280 nM
same,inhibition,[7],34%
"CCNC(=O)[C@H]1OC(n2cnc3c(NC(=O)Nc4ccc(S(=O)(=O)N(CC)CC)cc4)ncnc32)C(O)C1O (single isomer, unassigned)",Ki,[2],> 1000 nM
same,inhibition,[7],28%
"CCNC(=O)[C@H]1OC(n2cnc3c(NC(=O)Nc4ccc(S(=O)(=O)NCc5ccccc5)cc4)ncnc32)C(O)C1O (single isomer, unassigned)",Ki,[2],> 1000 nM
same,Ki,[3],300 nM
same,inhibition,[7],30%
"C=CCN(C)S(=O)(=O)c1ccc(NC(=O)Nc2ncnc3c2ncn3C2O[C@H](C(=O)NCC)C(O)C2O)cc1 (single isomer, unassigned)",IC50,[1],42 nM
same,Ki,[2],> 1000 nM
same,inhibition,[7],10%
same,Ki,[6],10 nM
"CCCNS(=O)(=O)c1ccc(NC(=O)Nc2ncnc3c2ncn3C2O[C@H](C(=O)NCC)C(O)C2O)cc1 (single isomer, unassigned)",Ki,[2],> 1000 nM
same,Ki,[3],290 nM
same,inhibition,[7],31%
same,Ratio,[4],11.6
same,Ki,[6],25 nM
"C=CCN(CC=C)S(=O)(=O)c1ccc(NC(=O)Nc2ncnc3c2ncn3C2O[C@H](C(=O)NCC)C(O)C2O)cc1 (single isomer, unassigned)",IC50,[1],65 nM
same,Ki,[2],> 1000 nM
same,Ki,[3],380 nM
same,inhibition,[7],15%
same,Ratio,[4],38
same,Ki,[6],10 nM
"CCNC(=O)[C@H]1OC(n2cnc3c(NC(=O)Nc4ccc(S(=O)(=O)N(C)C(C)C)cc4)ncnc32)C(O)C1O (single isomer, unassigned)",inhibition,[7],13%
